Assay results: ChEMBL document CHEMBL4354866, “TREK Channel Family Activator with a Well-Defined Structure-Activation Relationship for Pain and Neurogenic Inflammation” (J Med Chem, 2020)
Calls of active or inactive are those of the source.

Experiments:
[1] = target: T1, Potassium channel subfamily K member 2 (Homo sapiens) (UniProt O95069); experiment: Activation of recombinant human TREK1 expressed in HEK293T cells assessed as increase in probability of open channel by outside-out patch electrophysiological analysis; assay type: cell-based
T1 sequence (whole entry): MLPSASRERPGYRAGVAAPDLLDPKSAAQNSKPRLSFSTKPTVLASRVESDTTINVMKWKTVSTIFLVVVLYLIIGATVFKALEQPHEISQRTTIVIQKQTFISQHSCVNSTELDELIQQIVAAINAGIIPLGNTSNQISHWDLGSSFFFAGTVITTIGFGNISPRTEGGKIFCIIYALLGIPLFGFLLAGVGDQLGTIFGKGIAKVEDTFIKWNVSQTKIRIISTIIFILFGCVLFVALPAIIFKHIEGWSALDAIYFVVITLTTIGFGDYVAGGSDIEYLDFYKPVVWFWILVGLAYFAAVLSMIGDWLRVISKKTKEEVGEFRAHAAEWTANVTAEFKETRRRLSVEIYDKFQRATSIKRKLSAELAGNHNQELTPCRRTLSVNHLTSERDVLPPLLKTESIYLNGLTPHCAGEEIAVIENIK
Procedure, shortened: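 Outside-out patches from HEK-293T cells transfected with human TREK-1 (pEGFP-N1). Pipettes 7–15 MΩ. Open probability measured at -60 and +60 mV. Conductance taken as first open-state current amplitude divided by voltage at ±60 mV.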

[2] = target: Potassium channel subfamily K member 2 (Homo sapiens, UniProt O95069, W290A); experiment: Activation of recombinant human TREK1 W290A mutant expressed in HEK293T cells assessed as increase in K+ current amplitude by whole cell voltage clamp electrophysiological analysis; assay type: cell-based
Potassium channel subfamily K member 2 (Homo sapiens, UniProt O95069, W290A), sequence (O95069 whole entry W290A): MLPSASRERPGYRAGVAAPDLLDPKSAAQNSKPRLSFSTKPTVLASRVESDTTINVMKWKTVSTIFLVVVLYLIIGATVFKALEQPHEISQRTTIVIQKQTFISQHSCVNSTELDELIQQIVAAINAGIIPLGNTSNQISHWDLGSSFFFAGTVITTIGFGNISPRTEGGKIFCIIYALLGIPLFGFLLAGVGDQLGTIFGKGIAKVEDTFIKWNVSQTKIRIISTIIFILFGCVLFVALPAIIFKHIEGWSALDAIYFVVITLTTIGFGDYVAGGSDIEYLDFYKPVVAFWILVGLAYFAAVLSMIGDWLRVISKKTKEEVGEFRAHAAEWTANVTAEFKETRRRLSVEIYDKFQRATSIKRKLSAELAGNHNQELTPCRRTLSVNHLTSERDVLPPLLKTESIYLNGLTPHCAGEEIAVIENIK
Procedure, shortened: (§1)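 Transiently transfected HEK-293T cells, whole-cell voltage clamp. Held at -60 mV, 500-ms ramp -120 to +60 mV. Pipette (mM) 140 KCl, 5 EGTA, 10 HEPES, pH 7.4; external 145 NaCl, 4 KCl, pH 7.3. Compound diluted from 10 mM DMSO stock and applied extracellularly. Current increase over control fitted to concentration–response curves for EC50.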

[3] = target: Potassium channel subfamily K member 2 (Homo sapiens, UniProt O95069, I293A); experiment: Activation of recombinant human TREK1 I293A mutant expressed in HEK293T cells assessed as increase in K+ current amplitude by whole cell voltage clamp electrophysiological analysis; assay type: cell-based; procedure, shortened: as §1
Potassium channel subfamily K member 2 (Homo sapiens, UniProt O95069, I293A), sequence (O95069 whole entry I293A): as the sequence (O95069 whole entry W290A) above, with A290W, I293A counted along it

[4] = target: Potassium channel subfamily K member 2 (Homo sapiens, UniProt O95069, G275C); experiment: Activation of recombinant human TREK1 G275C mutant expressed in HEK293T cells assessed as increase in K+ current amplitude by whole cell voltage clamp electrophysiological analysis; assay type: cell-based
Potassium channel subfamily K member 2 (Homo sapiens, UniProt O95069, G275C), sequence (O95069 whole entry G275C): as the sequence (O95069 whole entry W290A) above, with G275C, A290W counted along it
Procedure, shortened: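 Human TREK-1 G275C expressed in HEK-293T, whole-cell ramp recordings. Tested with or without MTSET, 1 mM final, diluted from 0.5 M DMSO stock within 120 s of application. Concentration–response curves for EC50, n = 5–19; 10 μM single-point comparison by one-way ANOVA with Tukey test.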

Mus musculus [5] = experiment: Analgesic activity in ip dosed mouse assessed as increase in tail flick latency time measured up to 120 mins at 52 degC by tail immersion test; assay type: functional, organism-based
Procedure, shortened: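 Male BALB/c or C57BL/6 mice, 6–8 weeks, acclimated in a holder 15 min/day for 3 days. Distal 3 cm of tail immersed at 5, 20, 40, 46 or 52 °C; flick latency recorded, cut-off 15 s. Compound i.p. in 5% DMSO/5% Tween 80/90% saline (1.25–10 mg/kg at 52 °C; 5 mg/kg across temperatures).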

Mus musculus [6] = experiment: (§2) Analgesic activity in cerulein-induced mouse model of acute pancreatitis assessed as reduction in mechanical allodynia at 10 mg/kg, ip administered at 2 hrs interval for 10 hrs starting from post-first cerulein challenge and measured 0.5 hrs post-last cerulein challenge by von frey test; assay type: functional, organism-based
Procedure, shortened: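 Acute pancreatitis induced by 7 hourly i.p. injections of cerulein (50 µg/kg in ice-cold PBS); controls received PBS. Compound 10 mg/kg i.p. or vehicle at 2, 4, 6, 8 and 10 h. Von Frey testing (ascending filaments) started 0.5 h after the last cerulein injection.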

Mus musculus [7] = experiment: as §2, with “pancreatic necrosis” for “mechanical allodynia”, “12” for “0.5”, “post-first” for “post-last”, “H and E staining based histopathological analysis” for “von frey test”; assay type: functional, organism-based
Procedure, shortened: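 Cerulein pancreatitis: 7 hourly i.p. injections of 50 µg/kg; 10 mg/kg compound i.p. at 2, 4, 6, 8 and 10 h. Mice killed at 12 h and pancreas harvested for MPO activity and H&E histology. Ten random fields per slide scored blind by two observers for edema, inflammatory infiltration and acinar necrosis; n = 6.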

Mus musculus [8] = experiment: Analgesic activity in CFA-induced mouse model of chronic inflammatory pain assessed as increase in paw withdrawal latency at 5 mg/kg, ip measured up to 60 mins by Hargreaves test; assay type: functional, organism-based
Procedure, shortened: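 CFA (20 μl) injected subcutaneously into the left hindpaw of mice. Compound given i.p. in 5% DMSO/5% Tween 80/90% saline. Heat withdrawal latency recorded with a 5 min inter-stimulation period.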

Mus musculus [9] = experiment: Analgesic activity in mouse model of spared nerve injury assessed as reduction in cold hyperalgesia at 5 mg/kg, ip measured at 7 days interval for up to 21 days post spared nerve injury by cold plantar test; assay type: functional, organism-based
Procedure, shortened: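 SNI mice acclimated 3 days on a 6 mm glass plate; compound 5 mg/kg i.p. A dry-ice-packed syringe was applied to the centre of the left hindpaw. Withdrawal latency timed by stopwatch, cut-off 30 s; n = 8–10.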

[10] = target: T2, Potassium channel subfamily K member 2 (Rattus norvegicus) (UniProt Q920B6); experiment: Activation of TREK in depolarized Sprague-Dawley rat DRG neurons assessed as reversal potential of K+ current at 10 uM by whole cell voltage clamp electrophysiological analysis
T2 sequence (whole entry): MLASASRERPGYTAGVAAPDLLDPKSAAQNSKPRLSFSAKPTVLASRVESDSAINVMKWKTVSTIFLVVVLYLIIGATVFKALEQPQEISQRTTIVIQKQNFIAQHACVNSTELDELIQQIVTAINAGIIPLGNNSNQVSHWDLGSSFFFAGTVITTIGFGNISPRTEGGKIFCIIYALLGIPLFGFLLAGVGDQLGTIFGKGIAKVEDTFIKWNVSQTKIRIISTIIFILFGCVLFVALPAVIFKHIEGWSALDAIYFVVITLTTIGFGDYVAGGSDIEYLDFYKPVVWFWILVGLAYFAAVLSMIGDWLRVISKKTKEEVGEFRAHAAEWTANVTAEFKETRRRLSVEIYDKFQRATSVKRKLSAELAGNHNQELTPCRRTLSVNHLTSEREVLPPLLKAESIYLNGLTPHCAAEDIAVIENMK
Procedure, shortened: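 Rat DRG neurons, whole-cell voltage clamp in 3 mM external K⁺. Voltage ramps -20 to -120 mV before and during 10 μM compound. The compound-sensitive current was obtained by subtraction, and its reversal potential was read where it could be resolved (4 cells).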

[11] = target: T2, Potassium channel subfamily K member 2 (Rattus norvegicus); experiment: Activation of TREK in depolarized Sprague-Dawley rat DRG neurons assessed as resting membrane potential at 10 uM by whole cell […] electrophysiological analysis
Procedure, shortened: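 Dissociated rat DRG neurons in current clamp, held at 0 pA. Resting membrane potential recorded before and during 10 μM compound; n = 18 cells from 4 rats; paired t test.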

Activity [1]: Active
EC50 [2]: 3.91 µM
EC50 [3]: 7.98 µM
EC50 [4]: 15.2 µM
Activity [10]: -75 mV
Activity [11]: 1.12 mV
SMILES: Cc1ccc2nc(-c3ccc(NC(=O)[C@@H]4CC[C@H](C(=O)O)C4)cc3)sc2c1
Activity (Mus musculus [5]): Dose-dependent effect
Activity (Mus musculus [6]): Active
Activity (Mus musculus [7]): Active
Activity (Mus musculus [8]): Active
Activity (Mus musculus [9]): Active
